Test results: ChEMBL document CHEMBL1140174, “A copper(I)-catalyzed 1,2,3-triazole azide-alkyne click compound is a potent inhibitor of a multidrug-resistant HIV-1 protease variant” (J Med Chem, 2008)
The source made the active and inactive calls. The rule behind the calls is not given here.

Tests used:
[1] = system: Human immunodeficiency virus 1; assay: Antiviral activity against wild type HIV1 in human SupT1 cells assessed as inhibition of viral replication measured at 6 days postinfection by p24 ELISA assay; format: functional, organism-based; details: Human immunodeficiency virus 1, SUP-T1, 144 h
In short: (§1)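 SupT1 cells (RPMI 1640, 10% FCS, 2mM L-glutamine, penicillin/streptomycin) infected with 10–100ng/mL p24 of virus at 37°C, washed, then cultured ± inhibitor at 1–4000 nM. Supernatant sampled every second day with media and inhibitor replenished. p24 measured by ELISA at 6 days post-infection, expressed as percentage of untreated cells; EC50 by nonlinear regression.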

[2] = system: Human immunodeficiency virus 1; assay: Antiviral activity against multidrug-resistant HIV1 with protease V82A, M46I, F53L, V77I, L24I, L63P mutation in human SupT1 cells assessed as inhibition of viral replication measured at 6 days postinfection by p24 ELISA assay; format: functional, organism-based; details: Human immunodeficiency virus 1, SUP-T1, 144 h; in short: as §1
[3] = system: Human immunodeficiency virus 1; assay: Antiviral activity against wild type HIV1 in human SupT1 cells assessed as viral LTR-driven luciferase activity using TZM-bl cells; format: functional, organism-based; details: Human immunodeficiency virus 1, SUP-T1
In short: (§2)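 SupT1 cells infected at MOI 0.001–0.005 and cultured with inhibitor at 1–4000 nM. On day 5–6, cell-free supernatant transferred to 10^4 TZM-bl cells carrying an HIV-1 LTR-driven luciferase reporter. Luciferase read by luminescence after 48 h. EC50 from nonlinear regression.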

[4] = system: Human immunodeficiency virus 1; assay: Antiviral activity against multidrug-resistant HIV1 with protease V82A, M46I, F53L, V77I, L24I, L63P mutation in human SupT1 cells assessed as viral LTR-driven luciferase activity using TZM-bl cells; format: functional, organism-based; details: Human immunodeficiency virus 1, SUP-T1; in short: as §2
Protease = Protease (Human immunodeficiency virus 1, UniProt Q9YQ12); assay: Inhibition of wild type HIV1 protease
In short: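 Purified HIV-1 protease (expression and purification described in earlier work) is preincubated with inhibitor in 25mM MES pH 5.6, 200mM NaCl, 5% glycerol, 1mM DTT in a prewarmed plate. Final concentrations: 25nM protease, 30µM fluorogenic anthranilyl substrate H-2992, 0.001–600µM inhibitor. Cleavage is read as fluorescence intensity. IC50 comes from nonlinear regression of initial velocities against inhibitor concentration, and Ki is calculated with the Cheng-Prusoff equation.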

[5] = Inhibition of multidrug-resistant HIV1 protease with V82A, M46I, F53L, V77I, L24I, L63P mutation; set-up: species or system Human immunodeficiency virus 1
In short: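 Fluorogenic cleavage assay with purified protease in 25mM MES pH 5.6, 200mM NaCl, 5% glycerol, 1mM DTT. Final concentrations 25nM enzyme, 30μM anthranilyl substrate H-2992, inhibitor 0.001–600μM. Reaction started by adding substrate in a prewarmed plate, read by fluorescence. IC50 by nonlinear regression of initial velocities; Ki from Cheng-Prusoff.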

[6] = system: Human immunodeficiency virus 1; assay: Antiviral activity against wild type HIV1 in human SubT1 cells assessed as inhibition of viral replication at 250 nM measured at 6 days postinfection by p24 ELISA assay; format: functional, organism-based
In short: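 SupT1 cells (RPMI 1640, 10% fetal calf serum) were infected with wild-type HIV-1 (10–100ng/mL p24) at 37°C, washed, then cultured with inhibitor at 1–4000 nM. Every second day supernatant was sampled and medium plus inhibitor replaced. p24 was measured by ELISA 6 days post-infection and expressed as a percentage of untreated cells (relative p24).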

[7] = system: Human immunodeficiency virus 1; assay: Antiviral activity against multidrug-resistant HIV1 with protease V82A, M46I, […], V77I, L24I, L63P mutation in human SubT1 cells assessed as inhibition of viral replication at 250 nM measured at 6 days postinfection by p24 ELISA assay relative to control; format: functional
In short: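 SupT1 cells (RPMI 1640, 10% fetal calf serum, 2mM L-glutamine, penicillin/streptomycin) infected with 10–100ng/mL p24 of SupT1-grown virus at 37°C, washed, then resuspended in medium with or without inhibitor (1–4000 nM range). Supernatant sampled every second day with medium and inhibitor replenished. p24 quantified by ELISA 6 days post infection, expressed as percentage of untreated cells.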

Sequence of Protease (Q9YQ12 whole entry): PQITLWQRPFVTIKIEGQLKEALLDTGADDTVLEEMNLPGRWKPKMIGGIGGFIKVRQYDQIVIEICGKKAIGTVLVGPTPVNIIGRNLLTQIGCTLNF

SMILES | EC50 [1] | EC50 [2] | EC50 [3] | EC50 [4] | IC50 (Protease) | Ki (Protease) | IC50 [5] | Ki [5] | Activity [6] | fold change (FC) [7]
COc1ccc(S(=O)(=O)N(CC(C)C)C[C@@H](O)[C@H](Cc2ccccc2)n2cc(COC(=O)N[C@H]3c4ccccc4C[C@H]3O)nn2)cc1 | 30 nM | 55 nM | 86 nM | 260 nM | 6 nM | 2.7 nM | 15.7 nM | 7.1 nM | Active | 20
CC(C)[C@H](NC(=O)[C@H](C)NC(=O)OCc1ccccc1)C(=O)N[C@@H](Cc1ccccc1)[C@@H](O)[C@H](O)[C@H](Cc1ccccc1)NC(=O)[C@@H](NC(=O)[C@H](C)NC(=O)OCc1ccccc1)C(C)C | 46 nM |  | 92 nM |  |  |  |  |  |  | 
